Measured values reported in ChEMBL document CHEMBL4251593, “Nontoxic combretafuranone analogues with high in vitro antibacterial activity” (Eur J Med Chem, 2018).
In brackets after ≈: the same amount, converted by molar mass.

Legend:
[1] = test system: Staphylococcus epidermidis; assay: Antibacterial activity against Staphylococcus epidermidis HK6966/08 clinical isolate after 24 hrs by microdilution assay; format: functional; conditions: HK6966/08, 24 h
[2] = test system: Klebsiella pneumoniae; assay: Antibacterial activity against Klebsiella pneumoniae HK11750/08 clinical isolate after 24 hrs by microdilution assay; format: functional; conditions: HK11750/08, 24 h
[3] = test system: Escherichia coli; assay: Antibacterial activity against Escherichia coli ATCC 8739 after 48 hrs by microdilution assay; format: functional; conditions: ATCC 8739, 48 h
Method in brief: (§1)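 Broth microdilution in Mueller-Hinton medium buffered to pH 7.4 (±0.2), with DMSO as diluent at no more than 2% final. Compounds were tested as 2-fold serial dilutions from 2000 to 0.488 µmol/l. The inoculum was 0.5 McFarland (1.5×10^8 cfu/ml). Plates were held at 37 °C and read visually at 24 and 48 h. MIC was taken as 95% growth inhibition versus control, determined twice in duplicate.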

[4] = test system: Enterococcus sp.; assay: Antibacterial activity against Enterococcus sp. HK14365/08 clinical isolate after 24 hrs by microdilution assay; format: functional; conditions: HK14365/08, 24 h
[5] = test system: TERT-RPE1; assay: Cytotoxicity against human RPE1 cells assessed as reduction in cell viability after 48 hrs by ATPlite-based luminescent assay; conditions: RPE-1, 48 h
Method in brief: (§2)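 Cells were grown […] with 10% FBS, glutamax, NEAA and pen/strep at 37 °C, 5% CO2. Media were DMEM for RPE-1, HepG2 and BJ (BJ plus 10 ng/ml bFGF), F-12K for PC3, and IMDM for K562/HL-60. Cells were seeded at 500 per well and dosed from DMSO at 12 concentrations, 40 µM to 1 nM, in triplicate. After 48 h, intracellular ATP was read by luminescence. ED50 was obtained by variable-slope nonlinear regression.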

[6] = test system: Pseudomonas aeruginosa; assay: Antibacterial activity against Pseudomonas aeruginosa ATCC 9027 after 48 hrs by microdilution assay; format: functional; conditions: ATCC 9027, 48 h; method in brief: as §1
[7] = test system: PC-3; assay: Induction of apoptosis in human PC3 cells assessed as caspase 3/7 activity after 24 hrs by caspase-glo luminescent assay; format: cell-based; conditions: PC-3, 24 h
Method in brief: (§3)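 Cells were seeded at 500 per well in their growth media and exposed to 12 concentrations from 40 µM to 1 nM, delivered from DMSO, in triplicate. After 24 h, caspase-3/7 activity was read by Caspase-Glo luminescence. Data were normalized and ED50 was fitted by variable-slope nonlinear regression.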

[8] = test system: Klebsiella pneumoniae; assay: Antibacterial activity against Klebsiella pneumoniae HK14368/08 clinical isolate after 24 hrs by microdilution assay; format: functional; conditions: HK14368/08, 24 h
[9] = test system: Staphylococcus aureus; assay: Antibacterial activity against methicillin-resistant Staphylococcus aureus HK5996/08 clinical isolate after 24 hrs by microdilution assay; format: functional; conditions: HK5996/08, 24 h
[10] = test system: HepG2; assay: Cytotoxicity against human HepG2 cells assessed as reduction in cell viability after 48 hrs by ATPlite-based luminescent assay; conditions: HepG2, 48 h; method in brief: as §2
[11] = test system: Staphylococcus aureus; assay: Antibacterial activity against Staphylococcus aureus ATCC 6538 after 24 hrs by microdilution assay; format: functional; conditions: ATCC 6538, 24 h
[12] = test system: Staphylococcus aureus; assay: Antibacterial activity against methicillin-resistant Staphylococcus aureus HK5996/08 clinical isolate after 48 hrs by microdilution assay; format: functional; conditions: HK5996/08, 48 h
[13] = test system: HepG2; assay: Induction of apoptosis in human HepG2 cells assessed as caspase 3/7 activity after 24 hrs by caspase-glo luminescent assay; format: cell-based; conditions: HepG2, 24 h; method in brief: as §3
[14] = test system: Enterococcus sp.; assay: Antibacterial activity against Enterococcus sp. HK14365/08 clinical isolate after 48 hrs by microdilution assay; format: functional; conditions: HK14365/08, 48 h
[15] = test system: Pseudomonas aeruginosa; assay: Antibacterial activity against Pseudomonas aeruginosa ATCC 9027 after 24 hrs by microdilution assay; format: functional; conditions: ATCC 9027, 24 h; method in brief: as §1
[16] = test system: Staphylococcus aureus; assay: Antibacterial activity against Staphylococcus aureus ATCC 6538 after 48 hrs by microdilution assay; format: functional; conditions: ATCC 6538, 48 h
[17] = test system: Escherichia coli; assay: Antibacterial activity against Escherichia coli ATCC 8739 after 24 hrs by microdilution assay; format: functional; conditions: ATCC 8739, 24 h; method in brief: as §1
[18] = test system: MCF7; assay: Cytotoxicity against human MCF7 cells assessed as reduction in cell viability after 48 hrs by ATPlite-based luminescent assay; conditions: MCF7, 48 h
[19] = test system: HL-60; assay: Induction of apoptosis in human HL60 cells assessed as caspase 3/7 activity after 24 hrs by caspase-glo luminescent assay; format: cell-based; conditions: HL-60, 24 h; method in brief: as §3
[20] = test system: K562; assay: Induction of apoptosis in human K562 cells assessed as caspase 3/7 activity after 24 hrs by caspase-glo luminescent assay; format: cell-based; conditions: K562, 24 h; method in brief: as §3
[21] = test system: PC-3; assay: Cytotoxicity against human PC3 cells assessed as reduction in cell viability after 48 hrs by ATPlite-based luminescent assay; conditions: PC-3, 48 h; method in brief: as §2
[22] = test system: Staphylococcus epidermidis; assay: Antibacterial activity against Staphylococcus epidermidis HK6966/08 clinical isolate after 48 hrs by microdilution assay; format: functional; conditions: HK6966/08, 48 h
[23] = test system: TERT-RPE1; assay: Induction of apoptosis in human RPE1 cells assessed as caspase 3/7 activity after 24 hrs by caspase-glo luminescent assay; format: cell-based; conditions: RPE-1, 24 h; method in brief: as §3
[24] = test system: K562; assay: Cytotoxicity against human K562 cells assessed as reduction in cell viability after 48 hrs by ATPlite-based luminescent assay; conditions: K562, 48 h; method in brief: as §2
[25] = test system: BJ; assay: Cytotoxicity against human BJ cells assessed as reduction in cell viability after 48 hrs by ATPlite-based luminescent assay; method in brief: as §2
[26] = test system: Klebsiella pneumoniae; assay: Antibacterial activity against Klebsiella pneumoniae HK14368/08 clinical isolate after 48 hrs by microdilution assay; format: functional; conditions: HK14368/08, 48 h
[27] = test system: HL-60; assay: Cytotoxicity against human HL60 cells assessed as reduction in cell viability after 48 hrs by ATPlite-based luminescent assay; conditions: HL-60, 48 h; method in brief: as §2
[28] = test system: Klebsiella pneumoniae; assay: Antibacterial activity against Klebsiella pneumoniae HK11750/08 clinical isolate after 48 hrs by microdilution assay; format: functional; conditions: HK11750/08, 48 h

| SMILES | MIC95 [1] | MIC95 [2] | MIC95 [3] | MIC95 [4] | IC50 [5] | MIC95 [6] | IC50 [7] | MIC95 [8] | MIC95 [9] | IC50 [10] | MIC95 [11] | MIC95 [12] | IC50 [13] | MIC95 [14] | MIC95 [15] | MIC95 [16] | MIC95 [17] | IC50 [18] | IC50 [19] | IC50 [20] | further results |
| --- | --- | --- | --- | --- | --- | --- | --- | --- | --- | --- | --- | --- | --- | --- | --- | --- | --- | --- | --- | --- | --- |
| O=C1OCC(c2ccc(C(F)(F)F)cc2)=C1c1ccc(Br)cc1 | 125 µM (≈ 47.9 µg/mL) | > 500 µM | > 500 µM | > 500 µM | 16.4 µM | > 500 µM | > 40 µM | > 500 µM | 62.5 µM (≈ 23.9 µg/mL) | 11.4 µM | 62.5 µM (≈ 23.9 µg/mL) | 62.5 µM (≈ 23.9 µg/mL) | > 40 µM | > 500 µM | > 500 µM | 62.5 µM (≈ 23.9 µg/mL) | > 500 µM | 6.37 µM | > 40 µM | > 40 µM | IC50 [21]: > 40 µM; MIC95 [22]: 125 µM (≈ 47.9 µg/mL); IC50 [23]: > 40 µM; IC50 [24]: > 40 µM; IC50 [25]: > 40 µM; MIC95 [26]: > 500 µM; IC50 [27]: > 40 µM; MIC95 [28]: > 500 µM |
| O=C1OCC(c2ccccc2)=C1c1ccc(F)cc1 | 125 µM (≈ 31.8 µg/mL) | > 500 µM | > 500 µM | > 500 µM | > 40 µM | > 500 µM | > 40 µM | > 500 µM | 125 µM (≈ 31.8 µg/mL) | > 40 µM | 15.6 µM (≈ 3.97 µg/mL) | 125 µM (≈ 31.8 µg/mL) | > 40 µM | > 500 µM | > 500 µM | 15.6 µM (≈ 3.97 µg/mL) | > 500 µM | > 40 µM | > 40 µM | > 40 µM | IC50 [21]: > 40 µM; MIC95 [22]: 125 µM (≈ 31.8 µg/mL); IC50 [23]: > 40 µM; IC50 [24]: > 40 µM; IC50 [25]: > 40 µM; MIC95 [26]: > 500 µM; IC50 [27]: > 40 µM; MIC95 [28]: > 500 µM |
| COc1ccc(C2=C(c3ccc4c(c3)OCO4)COC2=O)cc1 | 125 µM (≈ 38.8 µg/mL) | > 500 µM | > 500 µM | > 500 µM | > 40 µM | > 500 µM | > 40 µM | > 500 µM | > 500 µM | > 40 µM | 7.81 µM (≈ 2.42 µg/mL) | > 500 µM | > 40 µM | > 500 µM | > 500 µM | 15.6 µM (≈ 4.85 µg/mL) | > 500 µM | > 40 µM | > 40 µM | > 40 µM | IC50 [21]: > 40 µM; MIC95 [22]: 500 µM (≈ 155 µg/mL); IC50 [23]: > 40 µM; IC50 [24]: 15.7 µM; IC50 [25]: > 40 µM; MIC95 [26]: > 500 µM; IC50 [27]: 15.5 µM; MIC95 [28]: > 500 µM |
| Cc1ccc(C2=C(c3ccc(F)cc3)C(=O)OC2)cc1 | 125 µM (≈ 33.5 µg/mL) | > 500 µM | > 500 µM | > 500 µM | > 40 µM | > 500 µM | > 40 µM | > 500 µM | > 500 µM | > 40 µM | 125 µM (≈ 33.5 µg/mL) | > 500 µM | > 40 µM | > 500 µM | > 500 µM | 125 µM (≈ 33.5 µg/mL) | > 500 µM | > 40 µM | 7.53 µM | 3.23 µM | IC50 [21]: > 40 µM; MIC95 [22]: 125 µM (≈ 33.5 µg/mL); IC50 [23]: > 40 µM; IC50 [24]: 4 µM; IC50 [25]: > 40 µM; MIC95 [26]: > 500 µM; IC50 [27]: 9.34 µM; MIC95 [28]: > 500 µM |
| COc1cc(OC)c(C2=C(c3ccc(OC)c(OC)c3OC)COC2=O)c(OC)c1 | 125 µM (≈ 52.1 µg/mL) | > 500 µM | > 500 µM | > 500 µM | > 40 µM | > 500 µM | > 40 µM | > 500 µM | 62.5 µM (≈ 26 µg/mL) | > 40 µM | 31.2 µM (≈ 13 µg/mL) | 62.5 µM (≈ 26 µg/mL) | > 40 µM | > 500 µM | > 500 µM | 31.2 µM (≈ 13 µg/mL) | > 500 µM | > 40 µM | > 40 µM | > 40 µM | IC50 [21]: > 40 µM; MIC95 [22]: 125 µM (≈ 52.1 µg/mL); IC50 [23]: > 40 µM; IC50 [24]: 22.8 µM; IC50 [25]: > 40 µM; MIC95 [26]: > 500 µM; IC50 [27]: > 40 µM; MIC95 [28]: > 500 µM |
| COc1ccc(C2=C(c3ccc(OC)c(OC)c3)C(CO)(CO)OC2=O)cc1 | 250 µM (≈ 96.6 µg/mL) | > 500 µM | > 500 µM | > 500 µM | > 40 µM | > 500 µM | > 40 µM | > 500 µM | 500 µM (≈ 193 µg/mL) | > 40 µM | > 500 µM | 500 µM (≈ 193 µg/mL) | > 40 µM | > 500 µM | > 500 µM | > 500 µM | > 500 µM | > 40 µM | > 40 µM | > 40 µM | IC50 [21]: > 40 µM; MIC95 [22]: 250 µM (≈ 96.6 µg/mL); IC50 [23]: > 40 µM; IC50 [24]: > 40 µM; IC50 [25]: > 40 µM; MIC95 [26]: > 500 µM; IC50 [27]: > 40 µM; MIC95 [28]: > 500 µM |
